ABCG2 block – blocks JC-1 efflux by human ABCG2 transporter | Q9UNQ0 | IgMXP3 cells, flow cytometry | inhibition, % at 6.6 µM | 0.1% of 190,000 active | AID 1325;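 active means inhibition above 80%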;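 further: 0% = DMSO and 100% = nicardipine control wells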
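Test system: ABCG2 IgMXP3 and barcoded ABCB1 CCRF-Adr cell mix; Schedule: cells with compound and JC-1, 10 min at 25 °C, rotating, no wash; Technique: flow cytometry of retained JC-1 fluorescence; Measure: % inhibition of efflux relative to nicardipine and DMSO; Controls: nicardipine high and DMSO low controls.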
Lmaj promast – Leishmania major promastigote growth inhibition. Leishmania major promastigotes, resazurin fluorescence viability. inhibition, % at 10 µM. 9% of 200,000 active. AID 1063;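 further: promastigotes grown with compound for 44 hours at 28 °C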
GSH fluor – GSH bead compound fluorescence profile | fluorescence (KMESF) at 10 µM | GSH beads flow cytometry, compound fluorescence 488/530 nm; stronger effect = higher value | AID 1776 | 0.25% of 190,000 active; in the data active means fluorescence above about 89;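 further: glutathione beads carrying GST-tagged Bcl family fusion proteins plus one bare bead set; values are compound well signal with DMSO vehicle wells as background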
PKD1 inh – inhibitors of human PKD1 kinase | Q15139 | PKD1 kinase fluorescence polarization assay | inhibition, % (test concentration not listed) | 0.056% of 200,000 active | AID 797
ABCB1 inh – blocks JC-1 efflux by human ABCB1 transporter. P08183. CCRF-Adr cells, flow cytometry. inhibition, % at 6.6 µM. 0.067% of 190,000 active. AID 1326; in the data active means inhibition above about 40%;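 further: 0% = vehicle and 100% = reference inhibitor; higher value means more JC-1 retained so stronger ABCB1 efflux block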
Avidin fluor – avidin bead compound fluorescence profile; Avidin beads, compound fluorescence 488/530 nm, flow cytometry; stronger effect = higher value; fluorescence (KMESF) at 10 µM; 0.38% of 220,000 active; AID 1775; in the data active means fluorescence above about 47
* hit, by the source's call; · = not tested or not shown. The full list was thinned out, with hits kept by preference. Unless noted, no stated cut-off is given here; in the data, active means inhibition above about 50%; inactive means the rest.

SMILES | ABCG2 block | Lmaj promast | GSH fluor | PKD1 inh | ABCB1 inh | Avidin fluor
OC1(c2ccccc2)c2ccccc2-c2ncccc21 (stereo not given) | 4 | -2 | 30 | -4 | 0 | 11
CCN(CC)S(=O)(=O)c1ccc(OC)c(NC(=O)C(Cc2ccccc2)N2C(=O)c3ccccc3C2=O)c1 (stereo not given) | 7 | -6 | 11 | -9 | 1 | 6
O=C(CSc1ncnc2c1cnn2-c1ccc(F)cc1)NCc1ccc2c(c1)OCO2 | -6 | 63* | 9 | 0 | 0 | 16
COc1ccc(/C=C/C(=O)c2ccc(C)c([N+](=O)[O-])c2)cc1O | -1 | 100* | 12 | 0 | 0 | 13
O=C(c1ccc(Cl)c(S(=O)(=O)N2CCCCCC2)c1)N1CCCC1 | · | · | · | · | · | 7
O=Cc1cn(-c2ccccc2)nc1-c1ccncc1 | 21 | 14 | 13 | -1 | 0 | 11
CCc1cccc2c(C(=O)COC(=O)/C=C/c3ccc(O)c(OC)c3)c[nH]c12 | -2 | 99* | 19 | -9 | -1 | 6
Cc1ccc(C(=O)Nc2cccc(C(=O)NCc3ccccc3)c2)cc1 | 6 | 52* | 9 | -5 | 1 | 13
COc1cccc(Nc2cc(C)nc3ccccc23)c1 | 12 | 88* | 28 | -5 | 0 | 37
CCOC(=O)C1=C(C)N=c2s/c(=C\c3ccncc3)c(=O)n2C1c1ccc2c(c1)OCO2 (stereo not given) | 34 | 99* | 30 | -3 | 8 | 21
CCOC(=O)C1CN(S(=O)(=O)c2ccc(OC)cc2)c2cc(S(=O)(=O)CC)ccc2O1 (stereo not given) | 3 | -3 | 13 | 3 | 4 | 38
OCCOCCN1CCN(C2=Nc3ccccc3Sc3ccccc32)CC1 | -2 | · | 65 | · | · | 5
COc1ccc(CSc2nncn2C)cc1[N+](=O)[O-] | -1 | 52* | 5 | -6 | 0 | 14
C=C(C)CN1CCN(S(=O)(=O)c2ccc(C)c(N(C)S(=O)(=O)c3ccc(C)cc3)c2C)CC1 | 15 | 98* | 20 | 0 | 6 | 15
N#Cc1ccc(C(=O)CSc2n[nH]c(=O)n2-c2cccnc2)cc1 | · | · | · | · | · | 2
CCC(=O)Nc1ccc(N2CCN(S(C)(=O)=O)CC2)cc1 | 11 | 67* | 4 | 4 | 0 | 7
O=C(N/N=C/c1ccc(Br)o1)/C(=C/c1ccc([N+](=O)[O-])cc1)NC(=O)c1ccccc1 | 5 | 57* | 30 | 4 | 0 | 12
Cc1cc(C)c2cc(CN(Cc3ccco3)C(=S)NCC3CCCO3)c(=O)[nH]c2c1 (stereo not given) | 0 | 15 | 36 | -3 | 0 | 5
CC(=O)NC(CC(=O)N(C)Cc1cccc(Cl)c1Cl)c1ccccc1 (stereo not given) | 0 | 7 | 12 | 0 | 0 | 7
COc1cc(/C=C2/C(=O)N(c3ccccc3)N=C2C)ccc1OS(=O)(=O)c1ccccc1 | -4 | 87* | 20 | 9 | 0 | 14
COc1cccc(-c2nn(-c3ccccc3)cc2C(=O)O)c1 | 2 | -5 | 29 | -4 | 0 | 5
N=C(N)Cc1ccccc1Sc1ccccc1 | 6 | 98* | 7 | -6 | 1 | 5
COC(=O)Cn1ncc(N2C3CC(CC(C)(C)C3)C2C)c(Cl)c1=O (stereo not given) | 14 | 81* | 7 | -21 | 2 | 14
Cc1ccc(-c2[nH]ncc2/C=C(\C#N)C(=O)NC2CCCCC2)cc1 | 49 | 35 | 24 | -4 | 1 | 11
CCN(CC)c1ccc(/C=C(/C#N)c2nc3ccccc3[nH]2)c(OC(C)C)c1 | 28 | 98* | 24 | -3 | 16 | 14
CCN1CCN(Cc2c(O)ccc3c2O/C(=C\c2ccccc2)C3=O)CC1 | 2 | 8 | 20 | -1 | 1 | 27
CN(C)S(=O)(=O)c1ccc(C(=O)NNC(=O)C2COc3ccccc3O2)cc1 (stereo not given) | 0 | -3 | 10 | -6 | 0 | 5
COc1ccc(-c2cn3c(C)c(C(=O)Nc4ccncc4)sc3n2)cc1 | 1 | 100* | 15 | -8 | 1 | 6
Cc1ccc(CSc2nnc([C@@H]3CCCN3C(=O)OC(C)(C)C)o2)cc1 | · | · | · | · | · | 9

Assay outcomes from PubChem.
